Among the data in ChEMBL document CHEMBL3351408, “Bioactive diterpenoids and flavonoids from the aerial parts of Scoparia dulcis” (J Nat Prod, 2014) are EC50, IC50 and Emax values, retold here.

Assay [1] has as its target T1, Peroxisome proliferator-activated receptor gamma (Mus musculus, UniProt P37238).
T1 sequence (P37238 whole entry): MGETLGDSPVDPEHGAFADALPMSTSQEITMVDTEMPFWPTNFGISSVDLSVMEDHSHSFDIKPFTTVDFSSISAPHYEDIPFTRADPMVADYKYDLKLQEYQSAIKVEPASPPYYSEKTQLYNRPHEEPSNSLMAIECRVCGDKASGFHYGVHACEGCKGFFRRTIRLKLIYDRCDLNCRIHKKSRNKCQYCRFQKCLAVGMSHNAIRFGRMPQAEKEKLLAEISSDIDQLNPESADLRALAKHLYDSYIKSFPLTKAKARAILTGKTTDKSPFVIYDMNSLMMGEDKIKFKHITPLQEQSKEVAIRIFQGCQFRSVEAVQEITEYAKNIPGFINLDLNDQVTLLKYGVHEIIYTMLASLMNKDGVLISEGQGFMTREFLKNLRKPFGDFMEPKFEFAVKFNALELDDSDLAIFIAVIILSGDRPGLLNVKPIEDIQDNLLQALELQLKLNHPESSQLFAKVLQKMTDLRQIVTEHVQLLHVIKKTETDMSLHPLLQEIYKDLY
The assay is described as follows: Agonist activity at mouse PPARgamma expressed in HEK293 cells co-expressing with Gal4 reporter vector after 24 hrs by dual-luciferase reporter assay. The class given is cell-based. Summed up: (§1)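 HEK-293 cells grown in DMEM with 10% FBS at 37 °C under 5% CO2 and plated at 1 × 10^4 cells/well. Cells co-transfected with pCMX-Gal-mPPARγ-LBD and MH100×4TK-Luc reporter, using Renilla as internal control. Compounds added at a range of concentrations for 24 h, then dual-luciferase read-out. EC50 is the concentration giving half-maximal fold activation; Emax is the maximal fold activation. Means ± SD from four independent experiments.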
In general terms: In a reporter assay the amount or activity of a reporter protein is the signal.

The nature of assay [2]: Inhibition of Saccharomyces cerevisiae alpha-glucosidase.
For assay [3], the target named is T2, Peroxisome proliferator-activated receptor gamma (Mus musculus) (UniProt P37238).
T2 sequence (whole entry): T1 sequence (P37238 whole entry)
Briefly: Agonist activity at mouse PPARgamma expressed in HEK293 cells co-expressing with Gal4 reporter vector assessed as fold activation after 24 hrs by dual-luciferase reporter assay. The class given is cell-based. Summed up: as §1

For orientation: EC50 means the concentration at which the effect is half-maximal. A word on the IC50: it is the concentration needed to halve the response being measured. High values mean lower potency, low ones higher potency.

`C=C(C)[C@@H]1CC[C@]2(C(=O)O)CC[C@]3(C)[C@H](CC[C@@H]4[C@@]5(C)CC[C@H](O)C(C)(C)[C@@H]5CC[C@]43C)[C@@H]12` [BETULINIC ACID] came in with an EC50 in assay [1] of over 100 µM.
`COc1ccc(-c2cc(=O)c3c(O)c(OC)c(O[C@@H]4O[C@H](CO[C@@H]5O[C@@H](C)[C@H](O)[C@@H](O)[C@H]5O)[C@@H](O)[C@H](O)[C@H]4O)cc3o2)cc1` [PECTOLINARIN] showed an EC50 in assay [1] of over 100 µM.
`C[C@H]1O[C@H](O[C@H]2[C@H](O)[C@@H](O)[C@@H](O[C@H]3[C@H](O)[C@@H](O)C(O)O[C@@H]3CO)O[C@@H]2CO)[C@H](O)[C@@H](O)[C@@H]1N[C@H]1C=C(CO)[C@@H](O)[C@H](O)[C@H]1O` (some centres undefined) [ACARBOSE] registered an IC50 in assay [2] of 3760 µM.
Take `C[C@@]12CC[C@]3(C1)[C@H](CC2=O)C[C@@H](OC(=O)c1ccccc1)[C@@H]1[C@]3(C)CCC[C@]1(C)C(=O)O` [4-EPI-SCOPADULCIC ACID B]: the EC50 in assay [1] was over 100 µM. Moreover, the IC50 in assay [2] stood at 14.6 µM.
In the case of `O=c1cc(-c2ccc(O)c(O)c2)oc2cc(O)cc(O)c12` [LUTEOLIN], in assay [1], it took 2.3 µM to reach a half-maximal effect (EC50). For the same molecule, in assay [3], the Emax came to 7.6.
`CC(=O)O[C@@H]1[C@@H](OC(=O)c2ccccc2)[C@@H]2[C@](C)(CCC[C@@]2(C)C(=O)O)[C@H](CC/C(C)=C/CO)[C@@]12CO2` came in with an EC50 in assay [1] of over 100 µM.
Regarding `O=c1cc(-c2ccc(O)cc2)oc2cc(O)cc(O)c12` [APIGENIN], the EC50 in assay [1] amounted to 24.9 µM. Besides, the Emax in assay [3] stood at 3.4.
As for `O=c1cc(-c2ccc(O)cc2)oc2c([C@@H]3OC[C@H](O)[C@H](O)[C@H]3O)c(O)cc(O)c12`, the EC50 in assay [1] is over 100 µM.
In the case of `C=C1[C@@H](CC/C(C)=C/CO)[C@@]2(C)CCC[C@](C)(C(=O)O)[C@@H]2[C@H](OC(=O)c2ccccc2)[C@H]1OC(C)=O`, in assay [1], the EC50 was 0.9 µM. Also, the Emax in assay [3] is 24.7.
For `COc1ccc(-c2oc3cc(O)cc(O)c3c(=O)c2O[C@@H]2O[C@H](COC(=O)/C=C/c3ccc(O)cc3)[C@@H](O)[C@H](O)[C@H]2O)cc1OC`, the concentration for a half-maximal effect (EC50) in assay [1] was over 100 µM.
For `CN(CCOc1ccc(CC2SC(=O)NC2=O)cc1)c1ccccn1` (centres undefined), the Emax in assay [3] was found to be 11.8.
In assay [1], `COc1c(O)cc2oc(-c3ccc(O)cc3)cc(=O)c2c1O` [HISPIDULIN] returned an EC50 of 7.3 µM. Besides, the Emax in assay [3] turned out to be 11.3.
For `O=c1cc(-c2ccc(O)cc2)oc2cc(O)c(O)c(O)c12` [SCUTELLAREIN] the same measures were 16.4 µM and 3.4.
The molecule `COc1c(O[C@@H]2O[C@H](CO)[C@@H](O)[C@H](O)[C@H]2O)cc2oc(-c3ccc(O)cc3)cc(=O)c2c1O` [HISPIDULOSIDE] registered an EC50 in assay [1] of over 100 µM.
For the molecule `C=C1C[C@@H](OC(=O)c2ccccc2)[C@@H]2[C@](C)(CCC[C@@]2(C)C(=O)O)[C@@H]1CC/C(C)=C/CO` [SCOPARIC ACID A], in assay [1], the EC50 was over 100 µM.
With `COc1ccc(-c2cc(=O)c3c(O)c(OC)c(O)c(OC)c3o2)cc1O`, in assay [1], the EC50 was 4.3 µM. In assay [3], the Emax was 2.
`C=C1[C@@H](CC/C(C)=C/CO)[C@@]2(C)CCC[C@](C)(C(=O)O)[C@@H]2[C@H](OC(=O)c2ccccc2)[C@H]1O` registered an EC50 in assay [1] of over 100 µM.
